Reference: ChEMBL document CHEMBL1134778, “Amino acid phosphoramidate monoesters of 3'-azido-3'-deoxythymidine: relationship between antiviral potency and intracellular metabolism” (J Med Chem, 2001)

Legend:
CCRF-CEM [1] = assay: Concentration required to kill 50% of CEM cells; type: functional, cell-based; settings: Homo sapiens
Outline: (§1)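 Uninfected PHA-stimulated PBMCs or CEM cells plated at 2.5 × 10^5 cells/well with diluted drug. Incubated 6 days at 37 °C, 10% CO2. XTT/PMS added and incubated 4 h at 37 °C. Absorbance read at 450 nm, 630 nm reference.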

Homo sapiens [2] = species: Homo sapiens; assay: Effective concentration of required to inhibit the replication of HIV-1 BY 50% in PMBCs from donor 1; type: functional, organism-based
Homo sapiens [3] = species: Homo sapiens; assay: Effective concentration of required to inhibit the replication of HIV-1 BY 50% in PMBCs from donor 2; type: functional, organism-based
Homo sapiens [4] = species: Homo sapiens; assay: Concentration required to kill 50% of PBMCs; type: functional, organism-based; outline: as §1
Homo sapiens [5] = species: Homo sapiens; assay: (§2) Intracellular of AZT-TP concentrations in LAI/HIV-1 infected PMBCs was determined at a conc of 10 uM); type: functional, organism-based
Outline: (§3)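 PHA-stimulated, LAI/HIV-1-infected PBMCs (donor 2) at 10^6 cells/mL, triplicate, given 10 µM compound ± 50 µM thymidine for 18 h at 37 °C. Cells washed, extracted in 60% methanol overnight at −20 °C, dried and reconstituted. AZT-TP quantified by inhibition of recombinant HIV-1 RT (poly(rA)-oligo(dT), 3H-TTP, 2 h at 37 °C) relative to AZT-TP standards; pmol/10^6 cells.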

Homo sapiens [6] = species: Homo sapiens; assay: as §2; type: functional, organism-based; outline: as §3; remark: listed apart in the source
CCRF-CEM [7] = assay: Effective concentration to inhibit HIV-1 replication by 50% in CEM cells; type: functional, cell-based; settings: Homo sapiens
Outline: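 PHA-stimulated CEM cells infected 3 h at 37 °C with LAI/HIV-1 (10 000 DPM RT activity/10^6 cells), then washed. Resuspended at 2.5 × 10^5 cells/mL in medium with 10 U/mL IL-2. Drugs in ddH2O added to duplicate or triplicate cultures. Held 6 days at 37 °C; supernatant p24 measured by ELISA.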

Homo sapiens [8] = species: Homo sapiens; assay: Effective concentration required to inhibit the replication of HIV-1 by 50% in PMBCs in the absence of thymidine; type: functional, organism-based
Homo sapiens [9] = species: Homo sapiens; assay: Effective concentration required to inhibit the replication of HIV-1 by 50% in PMBCs in the presence of thymidine; type: functional, organism-based
Homo sapiens [10] = species: Homo sapiens; assay: Effective concentration required to inhibit the replication of HIV-1 with 2 hr pretreatment of activated PBMCs; type: functional, organism-based
Outline: (§4)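 Uninfected PHA-stimulated PBMCs (2.5 × 10^5 cells/mL) given compound in ddH2O in triplicate for 2 h at 37 °C, then LAI/HIV-1 (5000 DPM/10^6 cells) added. In parallel cultures, cells were infected 3 h first and then treated. After 6 days at 37 °C, supernatant RT activity measured.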

Homo sapiens [11] = species: Homo sapiens; assay: Effective concentration required to inhibit the replication of HIV-1 with no pretreatment of activated PBMCs; type: functional, organism-based; outline: as §4
Homo sapiens [12] = species: Homo sapiens; assay: Effective concentration to inhibit HIV-1 replication by 50% in PMBCs cells from donor 1; type: functional, cell-based
Homo sapiens [13] = species: Homo sapiens; assay: Effective concentration to inhibit HIV-1 replication by 50% in PMBCs cells from donor 2; type: functional, cell-based
Outline: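 Ficoll-isolated human PBMCs, PHA-stimulated, grown in RPMI 1640 with 10% heat-inactivated FBS, penicillin/streptomycin and IL-2 (10 U/mL) at 37 °C. Cells were infected with LAI/HIV-1, and compounds in ddH2O were added to duplicate or triplicate cultures. After 6 days, supernatant viral RT activity was measured.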

Homo sapiens [14] = species: Homo sapiens; assay: Concentration required to kill 50% of PBMCs cells; type: functional, cell-based; settings: PBMC; outline: as §1
[15] = Inhibition of AZT-MP production by cell free extracts of CEM cells; type: functional, Homo sapiens, CCRF-CEM; design: unit not given here
Outline: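 CEM cells (1.5 × 10^8) sonicated in 1 mL 20 mM Tris-HCl, 500 mM NaCl, pH 7.5. Lysate incubated with phosphoramidate and carbamate, each added from 10 mM stock, for 45 min at 37 °C, then stopped with methanol. AZT-MP quantified by RP-HPLC-RIA against a no-carbamate control. Mean of two experiments.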

U1 = assay: Antiviral activity was determined in chronically infected U1 cell line with HIV-1; type: functional, cell-based; settings: Homo sapiens
Outline: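 HIV-1 chronically infected U1 cells (1.5 × 10^5 cells/well) in RPMI 1640 with 10% FBS and 10 ng/mL TNF-α. Compound in ddH2O added to duplicate cultures. Incubated 48 h at 37 °C, 5% CO2. Supernatant p24gag measured by ELISA; XTT assay run on the remaining culture.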

[16] = system: Human immunodeficiency virus 1; assay: Concentration required to inhibit HIV-1 replication by 50% in activated PBMCs
[17] = system: Human immunodeficiency virus 1; assay: Concentration required to inhibit the production of proviral DNA in unactivated PBMCs
Homo sapiens [18] = species: Homo sapiens; assay: Inhibition of Phosphoramidase activity with AZT L-amino acid carbamates; type: functional; settings: concentration not given here
Outline: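 CEM cells (1.5 × 10^8) sonicated in 1 mL 20 mM Tris-HCl, 500 mM NaCl, pH 7.5. Whole lysate incubated 45 min at 37 °C with phosphoramidate (from 10 mM water stock) and carbamate (from 10 mM DMSO stock), then stopped with methanol. AZT-MP quantified by RP-HPLC-RIA against a no-carbamate control. Mean of two experiments.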

Row | SMILES | IC50 (CCRF-CEM [1]) [µM] | EC50 (Homo sapiens [2]) [µM] | EC50 (Homo sapiens [3]) [µM] | IC50 (Homo sapiens [4]) [µM] | further results
1 | COC(=O)[C@@H](Cc1c[nH]c2ccccc12)NP(=O)(O)OC[C@H]1O[C@@H](n2cc(C)c(=O)[nH]c2=O)C[C@@H]1N=[N+]=[N-] | > 100 | 1 | 1 | > 100 | –
2 | CNC(=O)[C@@H](Cc1c[nH]c2ccccc12)NP(=O)(O)OC[C@H]1O[C@@H](n2cc(C)c(=O)[nH]c2=O)C[C@@H]1N=[N+]=[N-] | > 100 | 0.4 | 0.18 | > 100 | –
3 | COC(=O)[C@H](Cc1ccccc1)NP(=O)(O)OC[C@H]1O[C@@H](n2cc(C)c(=O)[nH]c2=O)C[C@@H]1N=[N+]=[N-] | – | – | – | – | Concentration (pM (10e6*cells)-1) (Homo sapiens [5]): 0; Concentration (pM (10e6*cells)-1) (Homo sapiens [6]): 0.01
4 | COC(=O)[C@H](Cc1c[nH]c2ccccc12)NP(=O)(O)OC[C@H]1O[C@@H](n2cc(C)c(=O)[nH]c2=O)C[C@@H]1N=[N+]=[N-] | > 100 | – | – | – | EC50 (CCRF-CEM [7]): 0.004 µM; Concentration (pM (10e6*cells)-1) (Homo sapiens [5]): 0.01; Concentration (pM (10e6*cells)-1) (Homo sapiens [6]): 0.22; EC50 (Homo sapiens [8]): 0.35 µM; EC50 (Homo sapiens [9]): 30 µM; EC50 (Homo sapiens [10]): < 0.01 µM; EC50 (Homo sapiens [11]): 0.35 µM; EC50 (Homo sapiens [12]): 2 µM; EC50 (Homo sapiens [13]): 0.35 µM; IC50 (Homo sapiens [14]): > 100 µM; Activity [15]: 6.39; EC50 (U1): 40 µM; EC50 [16]: 0.35 µM; IC100 [17]: 0.1 µM
5 | CNC(=O)[C@H](Cc1ccccc1)NP(=O)(O)OC[C@H]1O[C@@H](n2cc(C)c(=O)[nH]c2=O)C[C@@H]1N=[N+]=[N-] | > 100 | 0.18 | 0.25 | > 100 | –
6 | CNC(=O)[C@H](Cc1c[nH]c2ccccc12)NP(=O)(O)OC[C@H]1O[C@@H](n2cc(C)c(=O)[nH]c2=O)C[C@@H]1N=[N+]=[N-] | > 100 | 0.7 | 1.8 | > 100 | –
7 | COC(=O)[C@H](CC(C)C)NP(=O)(O)OC[C@H]1O[C@@H](n2cc(C)c(=O)[nH]c2=O)C[C@@H]1N=[N+]=[N-] | > 100 | 1.3 | 1 | > 100 | –
8 | COC(=O)[C@@H](Cc1c[nH]c2ccccc12)NP(=O)(O)OC[C@H]1O[C@@H](n2cc(C)c(=O)[nH]c2=O)C[C@@H]1N=[N+]=[N-].COC(=O)[C@H](Cc1c[nH]c2ccccc12)NC(=O)OC[C@H]1O[C@@H](n2cc(C)c(=O)[nH]c2=O)C[C@@H]1N=[N+]=[N-] | – | – | – | – | inhibition (Homo sapiens [18]): 60%
